Values belong to the molecule of their own block, whether it stands above or below them.
Assays:
hPK M2 = hPK M2 (Homo sapiens, UniProt P14618); assay: luminescent pyruvate kinase-luciferase coupled assay; assay type: biochemical; conditions: for AC50: hPK M2 AC50, average from three separate experiments
In short: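 Human PKM2 activity is read by luminescence in a pyruvate kinase–luciferase coupled format. AC50 values are the average of three separate experiments. Maximum response is the % activation at 57 μM of test compound, normalized as described in the supporting information.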

[1] = in vitro microsomal stability, human liver microsomes; assay type: in vitro ADME
[2] = in vitro microsomal stability, mouse liver microsomes; assay type: in vitro ADME
Caco-2 = Caco-2 permeability; assay type: in vitro ADME
Caco-2 permeability = assay type: in vitro ADME; conditions: human, Caco-2, Caco-2 Permeability Efflux Ratio

Chain of hPK M2 (P14618 whole entry): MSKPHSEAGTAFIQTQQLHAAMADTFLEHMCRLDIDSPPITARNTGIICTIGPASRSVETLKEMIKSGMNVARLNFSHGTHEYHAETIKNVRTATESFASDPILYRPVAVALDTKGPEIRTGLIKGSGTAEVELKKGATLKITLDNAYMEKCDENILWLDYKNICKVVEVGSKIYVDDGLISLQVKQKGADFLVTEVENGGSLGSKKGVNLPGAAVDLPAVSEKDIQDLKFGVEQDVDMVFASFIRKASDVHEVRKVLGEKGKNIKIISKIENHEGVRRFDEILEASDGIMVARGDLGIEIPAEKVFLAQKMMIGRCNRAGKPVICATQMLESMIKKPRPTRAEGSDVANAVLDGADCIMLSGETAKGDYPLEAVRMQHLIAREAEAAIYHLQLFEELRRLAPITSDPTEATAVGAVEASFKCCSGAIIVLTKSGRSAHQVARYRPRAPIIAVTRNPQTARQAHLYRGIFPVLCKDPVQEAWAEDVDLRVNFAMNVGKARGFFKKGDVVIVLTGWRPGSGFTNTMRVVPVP

SMILES: Cc1ccc(NS(=O)(=O)c2cccc(C(=O)O)c2)cc1C [Compound 5]
- AC50 (hPK M2): > 20 µM

SMILES: CC(=O)Nc1cccc(S(=O)(=O)Nc2ccc(C)c(C)c2)c1 [Compound 13]
- AC50 (hPK M2): 13.1 µM

SMILES: Cc1ccc(NS(=O)(=O)c2ccc3c(c2)N(C)CCO3)cc1C [Compound 19]
- AC50 (hPK M2): 6 µM

SMILES: Cc1ccc(NS(=O)(=O)c2ccc(N3CCCC3=O)cc2)cc1C [Compound 20]
- AC50 (hPK M2): 0.94 µM

SMILES: CC(=O)N1CCCc2cc(S(=O)(=O)Nc3ccc(C)c(C)c3)ccc21 [Compound 14]
- AC50 (hPK M2): 9 µM

SMILES: Cc1ccc(NS(=O)(=O)c2ccc3c(c2)oc(=O)n3C)cc1C [Compound 18]
- AC50 (hPK M2): 4.3 µM

SMILES: CC(=O)Nc1ccc(S(=O)(=O)Nc2ccc(C)c(C)c2)cc1 [Compound 17]
- AC50 (hPK M2): 6.9 µM

SMILES: Cc1ccc(NS(=O)(=O)c2ccc(F)cc2)cc1C [Compound 6]
- AC50 (hPK M2): > 20 µM

SMILES: Cc1ccc(NS(=O)(=O)c2cccc(Cl)c2)cc1C [Compound 8]
- AC50 (hPK M2): 18.3 µM

SMILES: Cc1ccc(NS(=O)(=O)c2ccc3[nH]c(=O)[nH]c3c2)cc1C [Compound 12]
- AC50 (hPK M2): > 20 µM

SMILES: Cc1ccc(NS(=O)(=O)c2ccc3c(c2)CCC(C)(C)O3)cc1C [Compound 10]
- AC50 (hPK M2): 10 µM

SMILES: Cc1ccc(NS(=O)(=O)c2ccc3ccccc3c2)cc1C [Compound 7]
- AC50 (hPK M2): 18.4 µM

SMILES: Cc1ccc(NS(=O)(=O)c2ccc3c(c2)CC(=O)N3C)cc1C [Compound 21]
- AC50 (hPK M2): 2.3 µM

SMILES: COc1ccc(S(=O)(=O)Nc2ccc(C)c(C)c2)cc1 [Compound 9]
- AC50 (hPK M2): 17.3 µM

SMILES: Cc1ccc(NS(=O)(=O)c2ccc3c(c2)NC(=O)CO3)cc1C [Compound 11]
- AC50 (hPK M2): 13.4 µM

SMILES: CC(=O)N1CCc2cc(S(=O)(=O)Nc3ccc(C)c(C)c3)ccc21 [Compound 22]
- AC50 (hPK M2): 1.5 µM

More lines, now with the values ahead:

- PKM2 activation, result in words (hPK M2): inactive
SMILES: Cc1ccc(NS(=O)(=O)c2cc(N[C@@H](C)CO)cc3c2NC(=O)CC3)cc1Cl [Compound 77b]

- half-life [1]: < 25 min
- PKM2 activation, result in words (hPK M2): retained activity
- half-life [2]: < 25 min
SMILES: CNc1cc2c(cc1S(=O)(=O)Nc1ccc(C)c(C)c1)CCC(=O)N2 [Compound 54]

- PKM2 activation, result in words (hPK M2): loss of activity
SMILES: Cc1ccc(NS(=O)(=O)c2cc3c(cc2N2CCCCC2)NC(=O)CC3)cc1C [Compound 57]

- PKM2 activation, result in words (hPK M2): loss of activity
SMILES: Cc1ccc(NS(=O)(=O)c2cc3c(cc2N2CCC(N(C)C)C2)NC(=O)CC3)cc1C (stereo not shown) [Compound 56]

- PKM2 activation, result in words (hPK M2): no activity
SMILES: Cc1ccc(NS(=O)(=O)c2cc(Br)cc3c2NC(=O)CC3)cc1C [Compound 74b]

- PKM2 activation, result in words (hPK M2): inactive
SMILES: Cc1ccc(NS(=O)(=O)c2cc(N[C@@H](C)CO)cc3c2NC(=O)CC3)cc1C [Compound 76b]

- Caco-2 Permeability Papp (A–B) (Caco-2): 6.22 10^−6, cm/s
- Caco-2 Permeability Papp (B–A) (Caco-2): 6.24 10^−6, cm/s
- efflux ratio (Caco-2 permeability): ≤ 1
SMILES: Cc1ccc(NS(=O)(=O)c2cc3c(cc2F)NC(=O)CC3)cc1Cl [Compound 64]

- half-life [1]: < 20 min
- half-life [2]: < 20 min
- Caco-2 Permeability Papp (A–B) (Caco-2): 14.9 10^−6, cm/s
- Caco-2 Permeability Papp (B–A) (Caco-2): 12.21 10^−6, cm/s
- efflux ratio (Caco-2 permeability): < 1
SMILES: Cc1ccc(NS(=O)(=O)c2ccc3c(c2)CCC(=O)N3)cc1C [Compound 3]

- Caco-2 Permeability Papp (A–B) (Caco-2): 9.38 10^−6, cm/s
- Caco-2 Permeability Papp (B–A) (Caco-2): 7.91 10^−6, cm/s
- efflux ratio (Caco-2 permeability): ≤ 1
SMILES: O=C1CCc2cc(S(=O)(=O)Nc3ccc(F)c(Cl)c3)c(F)cc2N1 [Compound 66]

- PKM2 activation, result in words (hPK M2): no activity
SMILES: Cc1ccc(NS(=O)(=O)c2cc(Br)cc3c2NC(=O)CC3)cc1Cl [Compound 75b]

- Caco-2 Permeability Papp (A–B) (Caco-2): 1.13 10^−6, cm/s
- Caco-2 Permeability Papp (B–A) (Caco-2): 11.9 10^−6, cm/s
SMILES: Cc1ccc(NS(=O)(=O)c2cc3c(cc2N[C@@H](C)CO)NC(=O)CC3)cc1Cl [Compound 68]

- AC50 (hPK M2): 7.1 µM
SMILES: Cc1ccc(NS(=O)(=O)c2ccc3c(c2)CCCC(=O)N3)cc1C [Compound 16]

- fold more potent than its enantiomer (hPK M2; (S)- vs (R)-alaninol derivative): 4 fold
SMILES: Cc1ccc(NS(=O)(=O)c2cc3c(cc2N[C@@H](C)CO)NC(=O)CC3)cc1C [Compound 63]

- Caco-2 Permeability Papp (A–B) (Caco-2): 1.61 10^−6, cm/s
- Caco-2 Permeability Papp (B–A) (Caco-2): 17.52 10^−6, cm/s
SMILES: C[C@@H](CO)Nc1cc2c(cc1S(=O)(=O)Nc1ccc(F)c(Cl)c1)CCC(=O)N2 [Compound 69]

- AC50 (hPK M2): 8.3 µM
SMILES: Cc1ccc(NS(=O)(=O)c2ccc3c(c2)CC(=O)N3)cc1C [Compound 15]

- half-life [1]: < 25 min
- PKM2 activation, result in words (hPK M2): retained activity
- half-life [2]: < 25 min
SMILES: Cc1ccc(NS(=O)(=O)c2cc3c(cc2N(C)C)NC(=O)CC3)cc1C [Compound 52]
